Experimental data from ChEMBL document CHEMBL2424530, “Synthesis, biological evaluation and molecular docking studies of pyrazole derivatives coupling with a thiourea moiety as novel CDKs inhibitors” (Eur J Med Chem, 2013).

What was measured:
[1] = Cytotoxicity against human H460 cells assessed as growth inhibition after 24 to 48 hrs by CCK8 assay; format: functional, cell-based; details: NCI-H460
How it was run: (§1)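 CCK8 proliferation assay: 1-5 × 10³ cells per well grew for 12 h, then were exposed to increasing compound concentrations in 10% FBS for 24 or 48 h. CCK8 dye was added for 1-2 h and plates were read on a multilabel counter. Percent inhibition or IC₅₀ was calculated against DMSO-treated control wells.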

[2] = biological target: Cyclin-dependent kinase 2 (Homo sapiens, UniProt P24941); experiment: Inhibition of human N-terminal hexahistidine-tagged CDK2 expressed in baculovirus infected Sf21 cells using histone H1 as substrate after 10 mins in presence of [gamma-32P]-ATP
A549 [3] = experiment: Cytotoxicity against human A549 cells assessed as growth inhibition after 24 to 48 hrs by CCK8 assay; format: functional, cell-based; how it was run: as §1
MCF7 = experiment: Cytotoxicity against human MCF7 cells assessed as growth inhibition after 24 to 48 hrs by CCK8 assay; format: functional, cell-based; how it was run: as §1
[4] = biological target: Epidermal growth factor receptor (Homo sapiens, UniProt P00533); experiment: Inhibition of human C-terminal EGFR tyrosine kinase domain
Epidermal growth factor receptor, sequence (P00533 whole entry, the tested form may be a part): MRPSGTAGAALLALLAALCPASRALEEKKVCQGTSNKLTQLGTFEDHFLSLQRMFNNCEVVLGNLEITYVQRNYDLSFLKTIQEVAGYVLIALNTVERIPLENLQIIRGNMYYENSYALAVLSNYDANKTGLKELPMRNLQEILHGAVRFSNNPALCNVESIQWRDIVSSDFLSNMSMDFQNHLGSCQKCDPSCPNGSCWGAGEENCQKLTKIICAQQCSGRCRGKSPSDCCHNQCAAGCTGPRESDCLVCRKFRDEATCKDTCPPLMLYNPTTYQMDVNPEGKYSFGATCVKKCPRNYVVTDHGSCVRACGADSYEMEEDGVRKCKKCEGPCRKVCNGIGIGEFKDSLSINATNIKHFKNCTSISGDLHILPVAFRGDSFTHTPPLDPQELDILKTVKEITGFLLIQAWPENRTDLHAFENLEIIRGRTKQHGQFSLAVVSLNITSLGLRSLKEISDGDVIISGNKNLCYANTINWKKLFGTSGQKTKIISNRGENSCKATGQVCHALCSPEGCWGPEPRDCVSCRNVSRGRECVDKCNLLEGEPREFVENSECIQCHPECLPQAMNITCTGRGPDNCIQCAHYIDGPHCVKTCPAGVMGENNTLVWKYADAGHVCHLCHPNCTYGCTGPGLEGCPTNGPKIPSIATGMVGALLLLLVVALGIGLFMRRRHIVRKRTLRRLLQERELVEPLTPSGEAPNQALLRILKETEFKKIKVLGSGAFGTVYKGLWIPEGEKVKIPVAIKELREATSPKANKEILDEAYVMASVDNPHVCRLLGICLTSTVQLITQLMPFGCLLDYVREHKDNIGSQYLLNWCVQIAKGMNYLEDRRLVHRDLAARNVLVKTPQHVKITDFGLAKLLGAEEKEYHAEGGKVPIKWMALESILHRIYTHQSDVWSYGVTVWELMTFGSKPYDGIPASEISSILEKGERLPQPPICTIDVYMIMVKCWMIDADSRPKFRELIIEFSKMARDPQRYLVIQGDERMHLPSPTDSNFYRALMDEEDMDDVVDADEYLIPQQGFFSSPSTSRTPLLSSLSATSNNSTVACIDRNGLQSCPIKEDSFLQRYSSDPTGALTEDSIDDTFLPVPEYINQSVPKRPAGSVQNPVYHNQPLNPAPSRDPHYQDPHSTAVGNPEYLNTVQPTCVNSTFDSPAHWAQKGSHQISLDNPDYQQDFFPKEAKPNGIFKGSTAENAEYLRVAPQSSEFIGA

[5] = biological target: Cyclin-dependent kinase 1 (Homo sapiens, UniProt P06493); experiment: Inhibition of CDK1 (unknown origin) using histone H1 as substrate after 10 mins in presence of [gamma-32P]-ATP
Cyclin-dependent kinase 1, sequence (P06493 whole entry): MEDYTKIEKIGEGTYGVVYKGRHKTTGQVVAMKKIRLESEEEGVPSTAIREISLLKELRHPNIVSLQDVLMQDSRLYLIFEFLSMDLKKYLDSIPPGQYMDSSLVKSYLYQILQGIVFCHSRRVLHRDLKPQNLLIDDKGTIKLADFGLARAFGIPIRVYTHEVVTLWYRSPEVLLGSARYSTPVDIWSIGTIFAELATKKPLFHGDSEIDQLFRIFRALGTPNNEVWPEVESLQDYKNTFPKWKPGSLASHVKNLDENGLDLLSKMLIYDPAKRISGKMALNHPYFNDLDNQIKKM
How it was run: (§2)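 Radiometric kinase reaction in 50 mM Tris-HCl with ATP plus γ-³²P ATP, 10 mM MgCl₂, 5 mM DTT and histone H1 substrate. It ran 10 min with inhibitor and was stopped with 30% phosphoric acid. Mixtures were spotted on P81 paper and washed five times with 10 mM Tris-HCl (pH 8.0)/0.1 M NaCl. Spot radioactivity was imaged, and IC₅₀ was the concentration giving 50% inhibition.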

[6] = biological target: Cyclin-dependent kinase 7 (Homo sapiens, UniProt P50613); experiment: Inhibition of CDK7 (unknown origin) using histone H1 as substrate after 10 mins in presence of [gamma-32P]-ATP; how it was run: as §2
Cyclin-dependent kinase 7, sequence (P50613 whole entry): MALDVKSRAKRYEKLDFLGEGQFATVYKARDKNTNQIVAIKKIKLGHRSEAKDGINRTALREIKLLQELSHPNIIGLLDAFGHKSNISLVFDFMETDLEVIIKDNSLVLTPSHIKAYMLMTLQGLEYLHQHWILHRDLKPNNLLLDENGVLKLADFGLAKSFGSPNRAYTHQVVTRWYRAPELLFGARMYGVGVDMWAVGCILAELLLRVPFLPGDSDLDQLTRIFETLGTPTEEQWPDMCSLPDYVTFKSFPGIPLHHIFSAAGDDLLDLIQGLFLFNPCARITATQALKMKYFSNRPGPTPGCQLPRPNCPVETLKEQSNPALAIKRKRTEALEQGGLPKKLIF

[7] = biological target: Cyclin-dependent kinase 4 (Homo sapiens, UniProt P11802); experiment: Inhibition of CDK4 (unknown origin) using histone H1 as substrate after 10 mins in presence of [gamma-32P]-ATP; how it was run: as §2
Cyclin-dependent kinase 4, sequence (P11802 whole entry): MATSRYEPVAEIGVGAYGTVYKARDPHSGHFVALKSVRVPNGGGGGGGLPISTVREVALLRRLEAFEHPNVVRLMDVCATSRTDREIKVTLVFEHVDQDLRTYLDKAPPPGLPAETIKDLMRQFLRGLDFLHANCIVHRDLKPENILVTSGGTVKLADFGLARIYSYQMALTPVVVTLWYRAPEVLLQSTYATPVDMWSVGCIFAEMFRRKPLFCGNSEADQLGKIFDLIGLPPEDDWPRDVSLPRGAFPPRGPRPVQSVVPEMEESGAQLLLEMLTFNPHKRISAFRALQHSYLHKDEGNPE

[8] = biological target: Cyclin-dependent kinase 5 (Homo sapiens, UniProt Q00535); experiment: Inhibition of CDK5 (unknown origin) using histone H1 as substrate after 10 mins in presence of [gamma-32P]-ATP; how it was run: as §2
Cyclin-dependent kinase 5, sequence (Q00535 whole entry, the tested form may be a part): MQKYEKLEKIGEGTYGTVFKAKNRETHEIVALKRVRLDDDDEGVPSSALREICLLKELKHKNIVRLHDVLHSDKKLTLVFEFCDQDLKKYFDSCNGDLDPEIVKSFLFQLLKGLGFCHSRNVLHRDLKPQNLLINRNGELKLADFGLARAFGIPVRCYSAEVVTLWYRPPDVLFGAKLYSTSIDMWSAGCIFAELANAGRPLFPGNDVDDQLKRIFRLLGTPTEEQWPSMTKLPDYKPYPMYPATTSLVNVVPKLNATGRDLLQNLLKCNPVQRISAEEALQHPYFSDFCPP

[9] = biological target: Vascular endothelial growth factor receptor 2 (Homo sapiens, UniProt P35968); experiment: Inhibition of human VEGFR2 tyrosine kinase domain (Asp807 to Val1356) using poly-(Glu4-Tyr) as substrate incubated for 15 mins prior to ATP addition measured after 40 mins by DELFIA
Vascular endothelial growth factor receptor 2, sequence (P35968 whole entry, the tested form may be a part): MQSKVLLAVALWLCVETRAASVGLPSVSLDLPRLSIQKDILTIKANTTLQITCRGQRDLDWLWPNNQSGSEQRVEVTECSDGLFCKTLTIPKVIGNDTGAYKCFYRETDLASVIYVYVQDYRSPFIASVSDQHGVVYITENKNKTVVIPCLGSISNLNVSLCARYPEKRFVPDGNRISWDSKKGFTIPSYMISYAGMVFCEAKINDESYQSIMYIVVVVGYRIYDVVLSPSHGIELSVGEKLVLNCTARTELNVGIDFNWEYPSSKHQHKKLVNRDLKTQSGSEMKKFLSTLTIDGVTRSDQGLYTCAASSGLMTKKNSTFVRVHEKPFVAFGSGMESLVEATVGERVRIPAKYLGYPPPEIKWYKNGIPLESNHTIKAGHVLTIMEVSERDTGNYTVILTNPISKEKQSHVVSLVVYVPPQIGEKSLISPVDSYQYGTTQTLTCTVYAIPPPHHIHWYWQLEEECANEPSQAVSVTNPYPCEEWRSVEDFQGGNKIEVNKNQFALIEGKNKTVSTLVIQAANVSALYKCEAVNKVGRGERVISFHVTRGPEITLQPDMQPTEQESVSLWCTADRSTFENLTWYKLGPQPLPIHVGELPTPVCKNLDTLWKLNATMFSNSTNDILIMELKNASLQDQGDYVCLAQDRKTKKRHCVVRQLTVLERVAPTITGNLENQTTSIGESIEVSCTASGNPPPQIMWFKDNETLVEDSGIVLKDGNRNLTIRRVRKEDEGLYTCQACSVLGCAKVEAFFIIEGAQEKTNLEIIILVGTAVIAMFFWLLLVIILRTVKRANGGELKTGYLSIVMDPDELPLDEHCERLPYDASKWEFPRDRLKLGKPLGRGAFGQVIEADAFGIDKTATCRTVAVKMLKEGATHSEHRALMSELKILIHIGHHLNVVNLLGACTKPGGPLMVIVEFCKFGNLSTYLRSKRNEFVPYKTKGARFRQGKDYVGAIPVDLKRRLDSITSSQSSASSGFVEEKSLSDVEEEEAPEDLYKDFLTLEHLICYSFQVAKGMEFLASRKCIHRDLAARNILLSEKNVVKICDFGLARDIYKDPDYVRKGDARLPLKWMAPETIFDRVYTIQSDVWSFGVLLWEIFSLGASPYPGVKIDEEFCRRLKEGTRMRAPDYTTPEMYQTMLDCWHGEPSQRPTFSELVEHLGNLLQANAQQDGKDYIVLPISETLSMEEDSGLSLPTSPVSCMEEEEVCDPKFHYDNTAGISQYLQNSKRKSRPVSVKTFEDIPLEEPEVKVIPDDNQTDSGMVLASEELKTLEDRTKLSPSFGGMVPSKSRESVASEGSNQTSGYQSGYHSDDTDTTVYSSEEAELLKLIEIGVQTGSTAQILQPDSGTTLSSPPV

[10] = biological target: Cyclin-dependent kinase 6 (Homo sapiens, UniProt Q00534); experiment: Inhibition of CDK6 (unknown origin) using histone H1 as substrate after 10 mins in presence of [gamma-32P]-ATP; how it was run: as §2
Cyclin-dependent kinase 6, sequence (Q00534 whole entry): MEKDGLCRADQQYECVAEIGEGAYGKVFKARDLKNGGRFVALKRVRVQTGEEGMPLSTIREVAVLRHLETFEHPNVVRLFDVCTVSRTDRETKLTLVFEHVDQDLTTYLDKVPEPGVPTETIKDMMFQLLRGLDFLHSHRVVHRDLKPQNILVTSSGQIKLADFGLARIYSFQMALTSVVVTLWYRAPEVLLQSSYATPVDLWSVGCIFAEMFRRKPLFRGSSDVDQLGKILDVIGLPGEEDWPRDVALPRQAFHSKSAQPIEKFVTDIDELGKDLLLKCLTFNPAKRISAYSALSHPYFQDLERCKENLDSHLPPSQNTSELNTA

A549 [11] = experiment: Cell cycle arrest in human A549 cells assessed as accumulation at G0/G1 phase after 36 hrs by propidium iodide staining-based FACS flow cytometric analysis; format: functional
A549 [12] = experiment: Cell cycle arrest in human A549 cells assessed as accumulation at S phase at 0.5 uM after 36 hrs by propidium iodide staining-based FACS flow cytometric analysis (reference value: 40.84%); format: functional
A549 [13] = experiment: Cell cycle arrest in human A549 cells assessed as accumulation at subG0 phase at 2 uM after 36 hrs by propidium iodide staining-based FACS flow cytometric analysis relative to control; format: functional
A549 [14] = experiment: Cell cycle arrest in human A549 cells assessed as accumulation at G0/G1 phase at 2 uM after 36 hrs by propidium iodide staining-based FACS flow cytometric analysis (reference value: 57.07%); format: functional
A549 [15] = experiment: Cell cycle arrest in human A549 cells assessed as accumulation at subG0 phase at 0.5 uM after 36 hrs by propidium iodide staining-based FACS flow cytometric analysis relative to control; format: functional
A549 [16] = experiment: Cell cycle arrest in human A549 cells assessed as accumulation at G0/G1 phase at 1 uM after 36 hrs by propidium iodide staining-based FACS flow cytometric analysis (reference value: 57.07%); format: functional
A549 [17] = experiment: Cell cycle arrest in human A549 cells assessed as accumulation at S phase at 1 uM after 36 hrs by propidium iodide staining-based FACS flow cytometric analysis (reference value: 40.84%); format: functional
A549 [18] = experiment: Cell cycle arrest in human A549 cells assessed as accumulation at subG0 phase at 1 uM after 36 hrs by propidium iodide staining-based FACS flow cytometric analysis relative to control; format: functional
A549 [19] = experiment: Cell cycle arrest in human A549 cells assessed as accumulation at G2/M phase at 1 uM after 36 hrs by propidium iodide staining-based FACS flow cytometric analysis (reference value: 2.09%); format: functional
A549 [20] = experiment: Cell cycle arrest in human A549 cells assessed as accumulation at G2/M phase at 0.5 uM after 36 hrs by propidium iodide staining-based FACS flow cytometric analysis (reference value: 2.09%); format: functional
A549 [21] = experiment: Cell cycle arrest in human A549 cells assessed as accumulation at S phase at 2 uM after 36 hrs by propidium iodide staining-based FACS flow cytometric analysis (reference value: 40.84%); format: functional
A549 [22] = experiment: Cell cycle arrest in human A549 cells assessed as accumulation at G0/G1 phase at 0.5 uM after 36 hrs by propidium iodide staining-based FACS flow cytometric analysis (reference value: 57.07%); format: functional
A549 [23] = experiment: Cell cycle arrest in human A549 cells assessed as accumulation at G2/M phase at 2 uM after 36 hrs by propidium iodide staining-based FACS flow cytometric analysis (reference value: 2.09%); format: functional

Cc1ccc(-c2nn(-c3ccccc3)cc2C(=O)NC(=S)Nc2ccc(F)cc2)cc1
IC50 [1]: 3.98 µM | IC50 [2]: 41 nM | IC50 (A549 [3]): 3420 nM | IC50 (MCF7): 6.42 µM

COc1ccc(NC(=S)NC(=O)c2cn(-c3ccccc3)nc2-c2ccc(C)cc2)cc1
IC50 [1]: 3.24 µM | IC50 [2]: 47 nM | IC50 [4]: > 5 µM | IC50 [5]: 584 nM | IC50 (A549 [3]): 2390 nM | IC50 (MCF7): 5.12 µM | IC50 [6]: 1790 nM | IC50 [7]: 40 nM | IC50 [8]: 1420 nM | IC50 [9]: > 5 µM | IC50 [10]: 43 nM

COc1ccc(NC(=S)NC(=O)c2cn(-c3ccccc3)nc2-c2ccc(OC)cc2)cc1
IC50 [1]: 2.57 µM | IC50 [2]: 25 nM | Activity (A549 [11]): Dose-dependent effect | IC50 [4]: > 5 µM | IC50 [5]: 522 nM | IC50 (A549 [3]): 750 nM | Activity (A549 [12]): 32.47% | Activity (A549 [13]): 0% | Activity (A549 [14]): 64% | Activity (A549 [15]): 0% | Activity (A549 [16]): 62.53% | IC50 (MCF7): 4.21 µM | IC50 [6]: 1420 nM | IC50 [7]: 35 nM | Activity (A549 [17]): 34.48% | IC50 [8]: 1090 nM | Activity (A549 [18]): 0% | Activity (A549 [19]): 2.99% | IC50 [9]: > 5 µM | Activity (A549 [20]): 8.04% | Activity (A549 [21]): 28.48% | IC50 [10]: 29 nM | Activity (A549 [22]): 59.49% | Activity (A549 [23]): 7.52%

COc1ccc(-c2nn(-c3ccccc3)cc2C(=O)NC(=S)Nc2ccc(C)cc2)cc1
IC50 [1]: 2.88 µM | IC50 [2]: 29 nM | IC50 (A549 [3]): 1250 nM | IC50 (MCF7): 4.63 µM

COc1ccc(-c2nn(-c3ccccc3)cc2C(=O)NC(=S)Nc2ccc(Cl)cc2)cc1
IC50 [1]: 3.01 µM | IC50 [2]: 30 nM | IC50 (A549 [3]): 1310 nM | IC50 (MCF7): 4.76 µM

COc1ccc(NC(=S)NC(=O)c2cn(-c3ccccc3)nc2-c2ccccc2)cc1
IC50 [1]: 3.54 µM | IC50 [2]: 56 nM | IC50 [4]: > 5 µM | IC50 [5]: 610 nM | IC50 (A549 [3]): 2500 nM | IC50 (MCF7): 5.46 µM | IC50 [6]: 1880 nM | IC50 [7]: 42 nM | IC50 [8]: 1500 nM | IC50 [9]: > 5 µM | IC50 [10]: 50 nM

COc1ccc(NC(=S)NC(=O)c2cn(-c3ccccc3)nc2-c2ccc(Cl)cc2)cc1
IC50 [1]: 3.01 µM | IC50 [2]: 37 nM | IC50 [4]: > 5 µM | IC50 [5]: 571 nM | IC50 (A549 [3]): 2270 nM | IC50 (MCF7): 5.24 µM | IC50 [6]: 1650 nM | IC50 [7]: 40 nM | IC50 [8]: 1360 nM | IC50 [9]: > 5 µM | IC50 [10]: 42 nM

Cn1cnc2c(NCc3ccccc3)nc(NCCO)nc21 [OLOMOUCINE]
IC50 [1]: 132 µM | IC50 (A549 [3]): 130000 nM | IC50 (MCF7): 142 µM

O=C(NC(=S)Nc1ccc(F)cc1)c1cn(-c2ccccc2)nc1-c1ccccc1
IC50 [1]: 4.21 µM | IC50 [2]: 75 nM | IC50 (A549 [3]): 3500 nM | IC50 (MCF7): 6.82 µM

Cc1ccc(-c2nn(-c3ccccc3)cc2C(=O)NC(=S)Nc2ccc(Cl)cc2)cc1
IC50 [1]: 3.65 µM | IC50 [2]: 63 nM | IC50 (A549 [3]): 3170 nM | IC50 (MCF7): 6.21 µM

O=C(NC(=S)Nc1ccc(Cl)cc1)c1cn(-c2ccccc2)nc1-c1ccc(F)cc1
IC50 [1]: 3.09 µM | IC50 [2]: 44 nM | IC50 (A549 [3]): 2990 nM | IC50 (MCF7): 5.47 µM

COc1ccc(-c2nn(-c3ccccc3)cc2C(=O)NC(=S)Nc2ccc(F)cc2)cc1
IC50 [1]: 3.05 µM | IC50 [2]: 32 nM | IC50 (A549 [3]): 1430 nM | IC50 (MCF7): 4.99 µM

O=C(NC(=S)Nc1ccc(Cl)cc1)c1cn(-c2ccccc2)nc1-c1ccccc1
IC50 [1]: 4.02 µM | IC50 [2]: 71 nM | IC50 (A549 [3]): 3200 nM | IC50 (MCF7): 6.23 µM

Cc1ccc(NC(=S)NC(=O)c2cn(-c3ccccc3)nc2-c2ccc(Cl)cc2)cc1
IC50 [1]: 3.12 µM | IC50 [2]: 42 nM | IC50 (A549 [3]): 2690 nM | IC50 (MCF7): 5.98 µM

O=C(NC(=S)Nc1ccc(Cl)cc1)c1cn(-c2ccccc2)nc1-c1ccc(Cl)cc1
IC50 [1]: 3.26 µM | IC50 [2]: 58 nM | IC50 (A549 [3]): 3150 nM | IC50 (MCF7): 5.36 µM

Cc1ccc(NC(=S)NC(=O)c2cn(-c3ccccc3)nc2-c2ccc(F)cc2)cc1
IC50 [1]: 2.98 µM | IC50 [2]: 43 nM | IC50 (A549 [3]): 2080 nM | IC50 (MCF7): 5.44 µM

Cc1ccc(NC(=S)NC(=O)c2cn(-c3ccccc3)nc2-c2ccccc2)cc1
IC50 [1]: 3.96 µM | IC50 [2]: 69 nM | IC50 (A549 [3]): 2800 nM | IC50 (MCF7): 5.9 µM

O=C(NC(=S)Nc1ccc(F)cc1)c1cn(-c2ccccc2)nc1-c1ccc(F)cc1
IC50 [1]: 3.24 µM | IC50 [2]: 49 nM | IC50 (A549 [3]): 3540 nM | IC50 (MCF7): 5.61 µM

COc1ccc(NC(=S)NC(=O)c2cn(-c3ccccc3)nc2-c2ccc(F)cc2)cc1
IC50 [1]: 2.86 µM | IC50 [2]: 36 nM | IC50 [4]: > 5 µM | IC50 [5]: 569 nM | IC50 (A549 [3]): 1980 nM | IC50 (MCF7): 4.89 µM | IC50 [6]: 1640 nM | IC50 [7]: 39 nM | IC50 [8]: 1180 nM | IC50 [9]: > 5 µM | IC50 [10]: 33 nM

O=C(NC(=S)Nc1ccc(F)cc1)c1cn(-c2ccccc2)nc1-c1ccc(Cl)cc1
IC50 [1]: 3.64 µM | IC50 [2]: 59 nM | IC50 (A549 [3]): 3980 nM | IC50 (MCF7): 5.99 µM

Cc1ccc(NC(=S)NC(=O)c2cn(-c3ccccc3)nc2-c2ccc(C)cc2)cc1
IC50 [1]: 3.76 µM | IC50 [2]: 52 nM | IC50 (A549 [3]): 2830 nM | IC50 (MCF7): 5.66 µM
